The values that follow come from ChEMBL document CHEMBL3808358, “Rational Design of Small Peptides for Optimal Inhibition of Cyclooxygenase-2: Development of a Highly Effective Anti-Inflammatory Agent” (J Med Chem, 2016).

Data set [1] relates to Mus musculus. Briefly: Antiinflammatory activity in Swiss albino mouse assessed as reduction in carrageenan-induced paw edema by measuring paw thickness at 5 mg/kg, ip dosed 30 mins before carrageenan injection measured up to 300 mins by vernier calliper method relative to control. The data set is classed as functional. A general note: In the carrageenan paw model, swelling and tenderness develop within hours.

The test system of data set [2] is Mus musculus. Briefly: Analgesic activity in Swiss albino mouse assessed as reduction in formalin-induced paw flinches in neurogenic phase at 5 mg/kg, ip dosed 30 mins before formalin injection measured up to 5 mins. It counts as functional, organism-based. In short, it runs like this: (§1)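 Swiss albino mice of either sex (25-35 g). 20 μL of 2% formalin is injected into the plantar surface of the right hind paw 30 min after treatment. Hind paw flinches are counted for the neurogenic phase (0-5 min) and the inflammatory phase (15-30 min). Results are given as mean ± SEM.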

Data set [3] concerns Mus musculus. Briefly: Analgesic activity in Swiss albino mouse assessed as reduction in formalin-induced paw flinches in inflammatory phase at 5 mg/kg, ip dosed 30 mins before formalin injection measured after 15 to 30 mins. The data set is classed as functional, organism-based. In short, it runs like this:
as §1

Data set [4] deals with Mus musculus. Briefly: Analgesic activity in Swiss albino mouse assessed as reduction in capsaicin-induced paw licking at 5 to 10 mg/kg, ip dosed 30 mins before capsaicin injection measured for 10 mins in presence of substance P pre-treated 30 mins before compound dosing. The data set is classed as functional, organism-based. In short, it runs like this:
(§2)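 Mice of either sex (25-35 g), 5 per group. The modulator is given 30 min before the test compound, and capsaicin 30 min after that: substance P 10 µg/kg, L-arginine 40 mg/kg, L-NAME 20 mg/kg, veratrine 125 µg/kg, A23187 20 µg/kg, glipizide 30 µg/kg. Capsaicin is 1.6 μg in 20 μL intraplantar. Paw lickings are counted for 10 min.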

Data set [5] concerns Mus musculus. Briefly: Analgesic activity in Swiss albino mouse assessed as reduction in capsaicin-induced paw licking at 5 to 10 mg/kg, ip dosed 30 mins before capsaicin injection measured for 10 mins in presence of nitric oxide precursor L-arginine pre-treated 30 mins before compound dosing. The data set is classed as functional, organism-based. In short, it runs like this: as §2

Data set [6] has as its system Mus musculus. Briefly: Analgesic activity in Swiss albino mouse assessed as reduction in capsaicin-induced paw licking at 5 to 10 mg/kg, ip dosed 30 mins before capsaicin injection measured for 10 mins in presence of nitric oxide synthase inhibitor L-NAME pre-treated 30 mins before compound dosing. The data set is classed as functional, organism-based. In short, it runs like this: as §2

In data set [7] the test system is Mus musculus. Briefly: Analgesic activity in Swiss albino mouse assessed as reduction in capsaicin-induced paw licking at 5 to 10 mg/kg, ip dosed 30 mins before capsaicin injection measured for 10 mins in presence of […] A23187 pre-treated 30 mins before compound dosing. It counts as functional, organism-based. The method in brief:
as §2

Data set [8] deals with Mus musculus. Briefly: Analgesic activity in Swiss albino mouse assessed as reduction in capsaicin-induced paw licking at 5 to 10 mg/kg, ip dosed 30 mins before capsaicin injection measured for 10 mins in presence of ATP-sensitive potassium channel blocker glipizide pre-treated 30 mins before compound dosing. It counts as functional, organism-based. In short, it runs like this:
as §2

For data set [9], the system named is Mus musculus. Briefly: Acute toxicity in Swiss albino mouse assessed as gross behavioral abnormality up to 2000 mg/kg, po administered as single dose through gavage measured continuously for first 4 hrs and periodically for 24 hrs up to 14 days. It counts as organism-based. The following applies: in vivo. The method in brief: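 Swiss albino mice of either sex (25-35 g), housed at 22 ± 2 °C on a 12 h light/dark cycle. Per OECD 2001 guidance, groups of three received vehicle or 50, 300 or 2000 mg Kg⁻¹ after 4 h fasting. The animals were watched continuously for the first 4 h and then periodically over 24 h for gross behavioural abnormality.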

Calls of active or inactive are those of the source. The calls are words filed in the database; no cut-off is given here. Residues, ends and D or L forms follow the SMILES beside them.

The term inhibition in vivo denotes the share of the control response that was lost under treatment. As for `COC(=O)[C@H](CC(C)C)NC(=O)[C@H](Cc1ccccc1)NC(=O)CNC(=O)CN` (H-GGFL-OMe), in the data set on Mus musculus [1], the inhibition in vivo at 5 mg/kg is 60%. In addition, the outcome in the data set with Mus musculus [2], in the data set with Mus musculus [4] and with Mus musculus [5] was inactive. The outcome with Mus musculus [3], with Mus musculus [6], in the data set on Mus musculus [7] and in the data set on Mus musculus [8] was Active. In the data set on Mus musculus [9], the Activity result is recorded as “Non-toxic”.
